Source: ChEMBL document CHEMBL1145439, “Fluorine-18-labeled benzamide analogues for imaging the sigma2 receptor status of solid tumors with positron emission tomography” (J Med Chem, 2007)

Key:
Heart [1] = assay: Biodistribution in heart of mouse EMT6 tumor bearing BALB/c mouse at 10 to 20 uCi after 5 mins; assay type: ADME, organism-based; conditions: in vivo
In short: (§1)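 EMT-6 cells (5×10^5 in 100 µL PBS) implanted s.c. in scapular region of female Balb/c mice (~2 months, 17-22 g); studied 7-10 days later at ~0.2 cm3 tumor. 18F tracer 10-20 µCi in 100-150 µL saline via tail vein; ≥4 mice per time point; tissue removed at sacrifice, weighed, gamma-counted; %ID/g calculated.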

Blood [2] = assay: Biodistribution in blood of mouse EMT6 tumor bearing BALB/c mouse at 10 to 20 uCi after 60 mins; assay type: ADME, organism-based; conditions: in vivo, 1 h; in short: as §1
Adipose tissue [3] = assay: Biodistribution in fat of mouse EMT6 tumor bearing BALB/c mouse at 10 to 20 uCi after 120 mins; assay type: ADME, organism-based; conditions: in vivo, 2 h; in short: as §1
Blood [4] = assay: Biodistribution in blood of mouse EMT6 tumor bearing BALB/c mouse at 10 to 20 uCi after 30 mins; assay type: ADME, organism-based; conditions: in vivo, 0.5 h; in short: as §1
Kidney [5] = assay: Biodistribution in kidney of mouse EMT6 tumor bearing BALB/c mouse at 10 to 20 uCi after 30 mins; assay type: ADME, organism-based; conditions: in vivo, 0.5 h; in short: as §1
Lung [6] = assay: Biodistribution in lung of mouse EMT6 tumor bearing BALB/c mouse at 10 to 20 uCi after 5 mins; assay type: ADME, organism-based; conditions: in vivo; in short: as §1
Adipose tissue [7] = assay: Biodistribution in fat of mouse EMT6 tumor bearing BALB/c mouse at 10 to 20 uCi after 30 mins; assay type: ADME, organism-based; conditions: in vivo, 0.5 h; in short: as §1
Liver [8] = assay: Biodistribution in liver of mouse EMT6 tumor bearing BALB/c mouse at 10 to 20 uCi after 120 mins; assay type: ADME, organism-based; conditions: in vivo, 2 h; in short: as §1
Liver [9] = assay: Biodistribution in liver of mouse EMT6 tumor bearing BALB/c mouse at 10 to 20 uCi after 5 mins; assay type: ADME, organism-based; conditions: in vivo; in short: as §1
[10] = Tumor to fat ratio of the drug in mouse EMT6 tumor bearing BALB/c mouse at 10 to 20 uCi after 2 hrs; assay type: ADME
In short: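 Tumor-bearing female Balb/c mice (EMT-6 s.c. allograft, ~0.2 cm3) given 10-20 µCi 18F tracer in saline i.v. via tail vein; ≥4 per group; killed 120 min later. Tissues weighed and gamma-counted; ratio = tumor %ID/g divided by that organ's %ID/g.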

Blood [11] = assay: Biodistribution in blood of mouse EMT6 tumor bearing BALB/c mouse at 10 to 20 uCi after 5 mins; assay type: ADME, organism-based; conditions: in vivo; in short: as §1
Bone [12] = assay: Biodistribution in bone of mouse EMT6 tumor bearing BALB/c mouse at 10 to 20 uCi after 60 mins; assay type: ADME, organism-based, Bone element; conditions: in vivo, 1 h; in short: as §1
EMT6 [13] = assay: Biodistribution in tumor of EMT6 tumor bearing BALB/c mouse 10 to 20 uCi after 30 mins; assay type: ADME, organism-based; conditions: emt6, 0.5 h; in short: as §1
Kidney [14] = assay: Biodistribution in kidney of mouse EMT6 tumor bearing BALB/c mouse at 10 to 20 uCi after 5 mins; assay type: ADME, organism-based; conditions: in vivo; in short: as §1
EMT6 [15] = assay: Biodistribution in tumor of mouse EMT6 tumor bearing BALB/c mouse at 10 to 20 uCi after 5 mins; assay type: ADME, organism-based; conditions: emt6, 5 min; in short: as §1
Heart [16] = assay: Biodistribution in heart of mouse EMT6 tumor bearing BALB/c mouse at 10 to 20 uCi after 30 mins; assay type: ADME, organism-based; conditions: in vivo, 0.5 h; in short: as §1
Muscle tissue [17] = assay: Biodistribution in muscle of mouse EMT6 tumor bearing BALB/c mouse at 10 to 20 uCi after 120 mins; assay type: ADME, organism-based; conditions: in vivo, 2 h; in short: as §1
Bone [18] = assay: Biodistribution in bone of mouse EMT6 tumor bearing BALB/c mouse at 10 to 20 uCi after 30 mins; assay type: ADME, organism-based, Bone element; conditions: in vivo, 0.5 h; in short: as §1
Blood [19] = assay: Biodistribution in blood of mouse EMT6 tumor bearing BALB/c mouse at 10 to 20 uCi after 120 mins; assay type: ADME, organism-based; conditions: in vivo, 2 h; in short: as §1
Heart [20] = assay: Biodistribution in heart of EMT6 tumor bearing BALB/c mouse at 10 to 20 uCi after 120 mins; assay type: ADME, organism-based; conditions: in vivo, 2 h; in short: as §1
EMT6 [21] = assay: Biodistribution in tumor of mouse EMT6 tumor bearing BALB/c mouse at 10 to 20 uCi after 60 mins; assay type: ADME, organism-based; conditions: emt6, 1 h; in short: as §1
Lung [22] = assay: Biodistribution in lung of mouse EMT6 tumor bearing BALB/c mouse at 10 to 20 uCi after 120 mins; assay type: ADME, organism-based; conditions: in vivo, 2 h; in short: as §1
Brain [23] = assay: Biodistribution in brain of EMT6 tumor bearing BALB/c mouse at 10 to 20 uCi after 60 mins; assay type: ADME, organism-based; conditions: in vivo, 1 h; in short: as §1
[24] = Decrease in tumor to muscle ratio of the drug in mouse EMT6 tumor bearing BALB/c mouse after 1 hr in presence of YUN-143; assay type: ADME; design: scale not given: the % may be the effect or the level left
In short: (§2)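 Blocking: 18F tracer coinjected i.v. with 1 mg/kg cold YUN-143 (σ1/σ2 ligand) into EMT-6 tumor-bearing female Balb/c mice; sacrificed at 60 min; tumor/muscle and tumor/fat ratios from %ID/g of gamma-counted tissues.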

Brain [25] = assay: Biodistribution in brain of mouse EMT6 tumor bearing BALB/c mouse at 10 to 20 uCi after 120 mins; assay type: ADME, organism-based; conditions: in vivo, 2 h; in short: as §1
Liver [26] = assay: Biodistribution in liver of mouse EMT6 tumor bearing BALB/c mouse at 10 to 20 uCi after 30 mins; assay type: ADME, organism-based; conditions: in vivo, 0.5 h; in short: as §1
Muscle tissue [27] = assay: Biodistribution in muscle of EMT6 tumor bearing BALB/c mouse at 10 to 20 uCi after 5 mins; assay type: ADME, organism-based; conditions: in vivo; in short: as §1
Brain [28] = assay: Biodistribution in brain of EMT6 tumor bearing BALB/c mouse at 10 to 20 uCi after 5 mins; assay type: ADME, organism-based; conditions: in vivo; in short: as §1
Muscle tissue [29] = assay: Biodistribution in muscle of mouse EMT6 tumor bearing BALB/c mouse at 10 to 20 uCi after 60 mins; assay type: ADME, organism-based; conditions: in vivo, 1 h; in short: as §1
Adipose tissue [30] = assay: Biodistribution in fat of mouse EMT6 tumor bearing BALB/c mouse at 10 to 20 uCi after 60 mins; assay type: ADME, organism-based; conditions: in vivo, 1 h; in short: as §1
Muscle tissue [31] = assay: Biodistribution in muscle of mouse EMT6 tumor bearing BALB/c mouse at 10 to 20 uCi after 30 mins; assay type: ADME, organism-based; conditions: in vivo, 0.5 h; in short: as §1
Bone [32] = assay: Biodistribution in bone of mouse EMT6 tumor bearing BALB/c mouse at 10 to 20 uCi after 5 mins; assay type: ADME, organism-based, Bone element; conditions: in vivo; in short: as §1
EMT6 [33] = assay: Biodistribution in tumor of mouse EMT6 tumor bearing BALB/c mouse at 10 to 20 uCi after 120 mins; assay type: ADME, organism-based; conditions: emt6, 2 h; in short: as §1
Liver [34] = assay: Biodistribution in liver of mouse EMT6 tumor bearing BALB/c mouse at 10 to 20 uCi after 60 mins; assay type: ADME, organism-based; conditions: in vivo, 1 h; in short: as §1
Bone [35] = assay: Biodistribution in bone of mouse EMT6 tumor bearing BALB/c mouse at 10 to 20 uCi after 120 mins; assay type: ADME, organism-based, Bone element; conditions: in vivo, 2 h; in short: as §1
Lung [36] = assay: Biodistribution in lung of mouse EMT6 tumor bearing BALB/c mouse at 10 to 20 uCi after 60 mins; assay type: ADME, organism-based; conditions: in vivo, 1 h; in short: as §1
[37] = Decrease in tumor to fat ratio of the drug in mouse EMT6 tumor bearing BALB/c mouse after 1 hr in presence of YUN-143; assay type: ADME; design: scale not given: the % may be the effect or the level left; in short: as §2
Kidney [38] = assay: Biodistribution in kidney of mouse EMT6 tumor bearing BALB/c mouse at 10 to 20 uCi after 120 mins; assay type: ADME, organism-based; conditions: in vivo, 2 h; in short: as §1
Lung [39] = assay: Biodistribution in lung of mouse EMT6 tumor bearing BALB/c mouse at 10 to 20 uCi after 30 mins; assay type: ADME, organism-based; conditions: in vivo, 0.5 h; in short: as §1
Adipose tissue [40] = assay: Biodistribution in fat of mouse EMT6 tumor bearing BALB/c mouse at 10 to 20 uCi after 5 mins; assay type: ADME, organism-based; conditions: in vivo; in short: as §1
Heart [41] = assay: Biodistribution in heart of mouse EMT6 tumor bearing BALB/c mouse at 10 to 20 uCi after 60 mins; assay type: ADME, organism-based; conditions: in vivo, 1 h; in short: as §1
Brain [42] = assay: Biodistribution in brain of EMT6 tumor bearing BALB/c mouse at 10 to 20 uCi after 30 mins; assay type: ADME, organism-based; conditions: in vivo, 0.5 h; in short: as §1
Kidney [43] = assay: Biodistribution in kidney of mouse EMT6 tumor bearing BALB/c mouse at 10 to 20 uCi after 60 mins; assay type: ADME, organism-based; conditions: in vivo, 1 h; in short: as §1

COc1cc2c(cc1OC)CN(CCCCNC(=O)c1cc(C)ccc1OCC[18F])CC2
Drug uptake (Heart [1]): 3.73 % ID/g
Drug uptake (Blood [2]): 0.56 % ID/g
Drug uptake (Adipose tissue [3]): 0.08 % ID/g
Drug uptake (Blood [4]): 1.16 % ID/g
Drug uptake (Kidney [5]): 6.86 % ID/g
Drug uptake (Lung [6]): 10.26 % ID/g
Drug uptake (Adipose tissue [7]): 0.59 % ID/g
Drug uptake (Liver [8]): 2.05 % ID/g
Drug uptake (Liver [9]): 23.33 % ID/g
Ratio [10]: 8
Drug uptake (Blood [11]): 2.49 % ID/g
Drug uptake (Bone [12]): 0.55 % ID/g
Drug uptake (EMT6 [13]): 2.54 % ID/g
Drug uptake (Kidney [14]): 29.18 % ID/g
Drug uptake (EMT6 [15]): 3.67 % ID/g
Drug uptake (Heart [16]): 1.15 % ID/g
Drug uptake (Muscle tissue [17]): 0.24 % ID/g
Drug uptake (Bone [18]): 0.96 % ID/g
Drug uptake (Blood [19]): 0.35 % ID/g
Drug uptake (Heart [20]): 0.27 % ID/g
Drug uptake (EMT6 [21]): 1.14 % ID/g
Drug uptake (Lung [22]): 0.43 % ID/g
Drug uptake (Brain [23]): 0.18 % ID/g
Activity [24]: 50%
Drug uptake (Brain [25]): 0.12 % ID/g
Drug uptake (Liver [26]): 10.51 % ID/g
Drug uptake (Muscle tissue [27]): 1.86 % ID/g
Drug uptake (Brain [28]): 0.76 % ID/g
Drug uptake (Muscle tissue [29]): 0.34 % ID/g
Drug uptake (Adipose tissue [30]): 0.22 % ID/g
Drug uptake (Muscle tissue [31]): 0.7 % ID/g
Drug uptake (Bone [32]): 2.49 % ID/g
Drug uptake (EMT6 [33]): 0.64 % ID/g
Drug uptake (Liver [34]): 4.14 % ID/g
Drug uptake (Bone [35]): 0.45 % ID/g
Drug uptake (Lung [36]): 0.88 % ID/g
Activity [37]: 50%
Drug uptake (Kidney [38]): 0.87 % ID/g
Drug uptake (Lung [39]): 2.36 % ID/g
Drug uptake (Adipose tissue [40]): 1.95 % ID/g
Drug uptake (Heart [41]): 0.55 % ID/g
Drug uptake (Brain [42]): 0.27 % ID/g
Drug uptake (Kidney [43]): 2.51 % ID/g
